Source: ChEMBL document CHEMBL1130334, “Effect of plasma protein binding on in vivo activity and brain penetration of glycine/NMDA receptor antagonists” (J Med Chem, 1997)

Target: Glutamate NMDA receptor (Rattus norvegicus) (UniProt P35439+Q00959+Q00960+Q00961+Q62645+Q8VHN2+Q9R1M7)
Assay: Protein binding index(PBI) reflects the relative displacement of [3H]glycine from rat cortical membranes in the presence and absence of 0.2% human serum albumin
Assay type: cell membranes
Conditions: Membrane
Summary of the method: (§1)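 [³H]glycine displacement from rat cortical membranes, with and without 0.2% (w/v) human serum albumin. Separation by centrifugation. Index = IC50 with albumin / IC50 without albumin.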

| PBI | Compound |
| --- | --- |
| 1.1 | NCc1ccc(CC(=O)N[C@H]2C[C@H](C(=O)O)Nc3cc(Cl)cc(Cl)c32)cc1 |
| 5.4 | COC(=O)c1c(O)c2ccc(Cl)cc2[nH]c1=O |
| 3.1 | Oc1nc2ccccc2c(O)c1-c1ccccc1 |
| 127 | Oc1nc2cc(Cl)ccc2c(O)c1-c1cccc(Oc2ccsc2)c1 |
| 193 | COc1ccc(Cc2cccc(-c3c(O)c4ccc(Cl)cc4[nH]c3=O)c2)cc1 |
| 758 | Oc1nc2cc(Cl)ccc2c(O)c1-c1cccc(Cc2ccccc2)c1 |
| 94 | O=c1[nH]c2cc(Cl)ccc2c(O)c1-c1cccc(Oc2ccccc2)c1 |

Target: Albumin (Homo sapiens, UniProt P02768)
Sequence (P02768 whole entry): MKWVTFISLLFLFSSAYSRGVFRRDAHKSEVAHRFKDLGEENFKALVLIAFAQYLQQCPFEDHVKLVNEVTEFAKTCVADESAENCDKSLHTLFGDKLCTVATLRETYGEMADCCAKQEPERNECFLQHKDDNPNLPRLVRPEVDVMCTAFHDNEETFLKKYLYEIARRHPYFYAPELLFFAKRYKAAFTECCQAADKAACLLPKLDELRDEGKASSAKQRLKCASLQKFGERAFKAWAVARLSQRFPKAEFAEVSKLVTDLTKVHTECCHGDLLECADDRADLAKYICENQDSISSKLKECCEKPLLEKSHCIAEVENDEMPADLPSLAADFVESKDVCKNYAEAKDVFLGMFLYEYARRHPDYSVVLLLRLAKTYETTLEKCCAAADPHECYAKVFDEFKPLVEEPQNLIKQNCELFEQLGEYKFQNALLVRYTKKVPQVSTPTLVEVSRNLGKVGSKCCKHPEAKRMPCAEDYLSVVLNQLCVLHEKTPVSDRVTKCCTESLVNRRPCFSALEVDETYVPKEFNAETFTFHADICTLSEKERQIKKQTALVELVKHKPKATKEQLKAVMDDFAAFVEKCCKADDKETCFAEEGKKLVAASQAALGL
Assay: Human serum albumin index was measured by retention time on an HPLC column containing human albumin
Conditions: not given
Summary of the method: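 HPLC on a column containing human serum albumin. Retention volume of each compound is divided by that of a reference standard and normalized so the standard equals 100.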

| HSAI | Compound |
| --- | --- |
| 78 | COCOc1ccc(Cc2cccc(-c3c(O)c4ccc(Cl)cc4[nH]c3=O)c2)cc1 |
| 2 | NCc1ccc(CC(=O)N[C@H]2C[C@H](C(=O)O)Nc3cc(Cl)cc(Cl)c32)cc1 |
| 13 | C=C(C)COc1cccc(C2=C(O)/C(=C/CC)NC2=O)c1 |
| 3 | COC(=O)c1c(O)c2ccc(Cl)cc2[nH]c1=O |
| 159 | Oc1nc2cc(Cl)ccc2c(O)c1-c1ccc(Oc2ccccc2)cc1 |
| 8 | Cc1ccc(-c2c(O)c3ccc(Cl)cc3[nH]c2=O)o1 |
| 97 | COc1ccc(Cc2cccc(-c3c(O)c4ccc(Cl)cc4[nH]c3=O)c2)cc1 |
| 28 | O=c1[nH]c2cc(Cl)c(Cl)c([N+](=O)[O-])c2[nH]c1=O [LICOSTINEL] |
| 10 | O=c1[nH]c2cc(Cl)ccc2c(O)c1-c1ccccc1 |
| 7 | O=C1Nc2cc(Cl)ccc2CC1[N+](=O)[O-] (configuration not stated) |
| 100 | O=c1[nH]c2cc(Cl)ccc2c(O)c1-c1cccc(Oc2ccccc2)c1 |

Test system: Mus musculus
Assay: Anticonvulsant activity measured by its ability to protect against audiogenic seizure in DBA/2 mice when dosed intraperitoneally 30 min prior to seizure induction.
Assay type: functional
Conditions: ip
Summary of the method: (§2)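 DBA/2 mice, compound dosed intraperitoneally 30 min before induction of audiogenic seizures. Reported as ED50 (mg/kg and μmol/kg) or as number protected/number tested at a single dose. For some compounds the test was run 10 min after dosing.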

| Compound | ED50 [mg/kg] |
| --- | --- |
| NCc1ccc(CC(=O)N[C@H]2C[C@H](C(=O)O)Nc3cc(Cl)cc(Cl)c32)cc1 | 30 |
| Oc1nc2ccccc2c(O)c1-c1ccccc1 | 10.9 |
| Oc1nc2cc(Cl)ccc2c(O)c1-c1cccc(Oc2ccsc2)c1 | 0.75 |
| Oc1nc2cc(Cl)ccc2c(O)c1-c1ccc(Oc2ccccc2)cc1 | 8.3 |
| COc1ccc(Cc2cccc(-c3c(O)c4ccc(Cl)cc4[nH]c3=O)c2)cc1 | 0.7 |
| O=c1[nH]c2cc(Cl)c(Cl)c([N+](=O)[O-])c2[nH]c1=O [LICOSTINEL] | 3.3 |
| Oc1nc2cc(Cl)ccc2c(O)c1-c1cccc(Cc2ccccc2)c1 | 1.3 |
| O=C1Nc2cc(Cl)ccc2CC1[N+](=O)[O-] (configuration not stated) | 13.5 |
| O=c1[nH]c2cc(Cl)ccc2c(O)c1-c1cccc(Oc2ccccc2)c1 | 0.88 |

Test system: Mus musculus
Assay: Ability of intravenously administered compound to prevent seizures, induced by NMDLA (500 mg/kg sc) in mice, in the presence of 60 mg/kg of warfarin
Assay type: functional
Conditions: route intravenous
Summary of the method: (§3)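 Swiss Webster mice; seizures induced by N-methyl-D,L-aspartate 500 mg/kg sc. Test compound given iv 15 min before NMDLA. Where warfarin is used, it is given iv 15 min before the test compound.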

| Compound | ED50 [mg/kg] |
| --- | --- |
| O=c1[nH]c2cc(Cl)ccc2c(O)c1-c1cccc(Oc2ccccc2)c1 | 1.9 |

Target: Glutamate NMDA receptor
Assay: Affinity for the glycine binding site on rat N-methyl-D-aspartate glutamate receptor 1, determined by displacement of the glycine site antagonist [3H]L-689,560 from rat cortical membranes
Assay type: cell membranes, Membrane
Conditions: not given

| IC50 [nM] | Compound |
| --- | --- |
| 2.2 | COCOc1ccc(Cc2cccc(-c3c(O)c4ccc(Cl)cc4[nH]c3=O)c2)cc1 |
| 38.5 | NCc1ccc(CC(=O)N[C@H]2C[C@H](C(=O)O)Nc3cc(Cl)cc(Cl)c32)cc1 |
| 481 | Cc1ccc(-c2c(O)c3ccc(Cl)cc3[nH]c2=O)o1 |
| 4.5 | COc1ccc(Cc2cccc(-c3c(O)c4ccc(Cl)cc4[nH]c3=O)c2)cc1 |
| 2.8 | O=c1[nH]c2cc(Cl)c(Cl)c([N+](=O)[O-])c2[nH]c1=O [LICOSTINEL] |

Test system: not listed separately
Assay: Partition coefficient (logP)
Assay type: physicochemical
Conditions: octanol/water
Summary of the method: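 Octanol/pH 7.4 buffer partition; values were either measured or calculated from tables of π values.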

| logP | Compound |
| --- | --- |
| 3.34 | COCOc1ccc(Cc2cccc(-c3c(O)c4ccc(Cl)cc4[nH]c3=O)c2)cc1 |
| 2.81 | COc1ccc(Cc2cccc(-c3c(O)c4ccc(Cl)cc4[nH]c3=O)c2)cc1 |
| 1.6 | O=c1[nH]c2cc(Cl)ccc2c(O)c1-c1ccccc1 |
| 0.62 | O=C1Nc2cc(Cl)ccc2CC1[N+](=O)[O-] (configuration not stated) |
| 2.9 | O=c1[nH]c2cc(Cl)ccc2c(O)c1-c1cccc(Oc2ccccc2)c1 |

Test system: Mus musculus
Assay: Ability of intravenously administered compound to prevent seizures, induced by NMDLA (500 mg/kg sc) in mice
Assay type: functional
Conditions: not given
Summary of the method: as §3

| Compound | ED50 [mg/kg] |
| --- | --- |
| O=c1[nH]c2cc(Cl)ccc2c(O)c1-c1cccc(Oc2ccccc2)c1 | 3.6 |

Test system: Mus musculus
Assay: Anti convulsant activity of compound was measured by its ability to protect against audiogenic seizure in DBA/2 mice when dosed intraperitoneally 30 min prior to seizure induction.
Assay type: functional
Conditions: ip
Summary of the method: as §2

| Compound | ED50 [mg/kg] |
| --- | --- |
| COCOc1ccc(Cc2cccc(-c3c(O)c4ccc(Cl)cc4[nH]c3=O)c2)cc1 | 0.5 |
| O=c1[nH]c2cc(Cl)ccc2c(O)c1-c1ccccc1 | 4.5 |

Test system: not listed separately
Assay: protein binding index(PBI) is the ratio of binding affinities for the displacement of [3H]- glycine from rat cortical membranes in the presence and absence of 0.2% human serum albumin
Assay type: cell membranes
Conditions: Membrane
Summary of the method: as §1

| PBI | Compound |
| --- | --- |
| 37 | O=c1[nH]c2cc(Cl)ccc2c(O)c1-c1ccccc1 |

Test system: not listed separately
Assay: Protein binding index(PBI) is the ratio of binding affinities for the displacement of [3H]-glycine from rat cortical membranes in the presence and absence of 0.2% human serum albumin
Assay type: functional, cell membranes
Conditions: Membrane
Summary of the method: as §1

| PBI | Compound |
| --- | --- |
| 12.1 | C=C(C)COc1cccc(C2=C(O)/C(=C/CC)NC2=O)c1 |

Organism: Rattus norvegicus
Assay: Clearance into cortex from rat plasma or PBS
Assay type: ADME, organism-based
Conditions: in vivo
Summary of the method: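 Rat in situ brain perfusion (Takasato method, Gratton modifications). Compound is dissolved in phosphate-buffered saline and perfused 10 s, or dissolved in rat plasma and perfused 60 s. Drug in cortex is measured and clearance from the perfusate into cortex is calculated (mL s⁻¹ g⁻¹ × 10⁴). Mean with SEM, n = 4.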

| Cortex_Clearance | Compound |
| --- | --- |
| 2.8 ml s-1 (10e4*g)-1 | COC(=O)c1c(O)c2ccc(Cl)cc2[nH]c1=O |
| 4.4 ml s-1 (10e4*g)-1 | Cc1ccc(-c2c(O)c3ccc(Cl)cc3[nH]c2=O)o1 |
| 0 ml s-1 (10e4*g)-1 | O=c1[nH]c2cc(Cl)ccc2c(O)c1-c1cccc(Oc2ccccc2)c1 |

Test system: Mus musculus
Assay: Ability of intravenously administered compound to prevent seizures, induced by NMDLA (500 mg/kg sc) in mice, in the presence of 100 mg/kg of warfarin
Assay type: functional
Conditions: route intravenous
Summary of the method: as §3

| Compound | ED50 [mg/kg] |
| --- | --- |
| O=c1[nH]c2cc(Cl)ccc2c(O)c1-c1cccc(Oc2ccccc2)c1 | 0.64 |
